Source: ChEMBL document CHEMBL5252539, “In vitro biological evaluation of new antimycobacterial salicylanilide-tuftsin conjugates” (Eur J Med Chem, 2017)
Converted amounts (≈) assume the structure as drawn. The source made the active and inactive calls. The rule behind the calls is not given here. *1 amine or outer side, *2 acyl side, *3 side chain or, on linkers, in order; H or OH if unused. Where a SMILES comes first, the peptide text is derived from it. [ ]: non-standard residue; d: D form. The star is where a group is joined. X1 = C/C(=N\OCC(=O)[*:2])c1ccc(N[*:1])cc1; Benzoyl(5-Br-2-OH) = O=C(c1cc(Br)ccc1O)*

Experiments:
[1] = tested on: Mycobacterium tuberculosis; test: Antimycobacterial activity against isoniazid and rifampicin resistant Mycobacterium tuberculosis A8 ATCC 35822 assessed as reduction in colony forming unit after 28 days by serial dilution method; assay type: functional, organism-based; conditions: time 28.0 day
In short: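 After the 4-week MIC incubation in Sula semisynthetic medium (pH 6.5), growth inhibition confirmed by plating on Löwenstein-Jensen solid medium and counting colony forming units.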

[2] = tested on: Mycobacterium tuberculosis; test: Antimycobacterial activity against isoniazid and rifampicin resistant Mycobacterium tuberculosis A8 ATCC 35822 assessed as reduction in bacterial growth after 28 days by serial dilution method; assay type: functional; conditions: A8 ATCC 35822, 672 h, time 28 day
In short: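 Broth MIC in Sula semisynthetic medium, pH 6.5; 4-week incubation, with 21-day values […] where indicated. Drug-free inoculated bacteria served as growth control. MIC also expressed as drug content (µg/mL) = MIC (µM) × average SAL molar mass × number of SAL per conjugate / 1000.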

SMILES	Activity [1]	MIC [2] [µM]
NNC(=O)c1ccncc1 [ISONIAZID]	Active	7.3 (≈ 1 µg/mL)
CC(=O)c1ccc(NC(=O)c2cc(Br)ccc2O)cc1	Active	15 (≈ 5.01 µg/mL)
C/C(=N\OCC(=O)N[C@H](C(=O)N[C@@H](CCCCN)C(=O)N1CCC[C@H]1C(=O)N1CCC[C@H]1C(=O)N[C@@H](CCCNC(=N)N)C(=O)O)[C@@H](C)O)c1ccc(NC(=O)c2cc(Br)ccc2O)cc1	–	101 (≈ 100 µg/mL)
C/C(=N\OCC(=O)N[C@H](C(=O)N[C@@H](CCCCN)C(=O)N1CCC[C@H]1C(=O)N[C@@H](CCCCN)C(=O)NCC(N)=O)[C@@H](C)O)c1ccc(NC(=O)c2cc(Br)ccc2O)cc1 ({Benzoyl(5-Br-2-OH)}-[X1]TKPKG-NH2)	Active	109 (≈ 100 µg/mL)
C/C(=N\OCC(=O)NCC(=O)N[C@@H](Cc1ccccc1)C(=O)N[C@@H](CC(C)C)C(=O)NCC(=O)N[C@H](C(=O)N[C@@H](CCCCN)C(=O)N1CCC[C@H]1C(=O)N1CCC[C@H]1C(=O)N[C@@H](CCCNC(=N)N)C(=O)O)[C@@H](C)O)c1ccc(NC(=O)c2cc(Br)ccc2O)cc1	–	73.5 (≈ 100 µg/mL)
C/C(=N\OCC(=O)NCC(=O)N[C@@H](Cc1ccccc1)C(=O)N[C@@H](CC(C)C)C(=O)NCC(=O)N[C@H](C(=O)N[C@@H](CCCCN)C(=O)N1CCC[C@H]1C(=O)N[C@@H](CCCCN)C(=O)NCC(N)=O)[C@@H](C)O)c1ccc(NC(=O)c2cc(Br)ccc2O)cc1 ({Benzoyl(5-Br-2-OH)}-[X1]GFLGTKPKG-NH2)	Active	77.4 (≈ 100 µg/mL)
C/C(=N\OCC(=O)NCC(=O)N[C@@H](Cc1ccccc1)C(=O)N[C@@H](CC(C)C)C(=O)NCC(=O)N[C@H](C(=O)N[C@@H](CCCCN)C(=O)N1CCC[C@H]1C(=O)N[C@@H](CCCCN)C(=O)NCC(=O)O)[C@@H](C)O)c1ccc(NC(=O)c2cc(Br)ccc2O)cc1 ({Benzoyl(5-Br-2-OH)}-[X1]GFLGTKPKG-OH)	Active	77.3 (≈ 100 µg/mL)
C/C(=N\OCC(=O)N[C@H](C(=O)N[C@@H](CCCCN)C(=O)N1CCC[C@H]1C(=O)N[C@@H](CCCCN)C(=O)NCC(=O)O)[C@@H](C)O)c1ccc(NC(=O)c2cc(Br)ccc2O)cc1 ({Benzoyl(5-Br-2-OH)}-[X1]TKPKG-OH)	Active	109 (≈ 100 µg/mL)
C/C(=N\OCC(=O)NCC(=O)N[C@@H](Cc1ccccc1)C(=O)N[C@@H](CC(C)C)C(=O)NCC(=O)N[C@H](C(=O)N[C@@H](CCCCN)C(=O)N1CCC[C@H]1C(=O)N[C@@H](CCCNC(=N)N)C(=O)O)[C@@H](C)O)c1ccc(NC(=O)c2cc(Br)ccc2O)cc1	–	79.1 (≈ 100 µg/mL)
O=C(Nc1ccc(Cl)c(Cl)c1)c1cc(Br)ccc1O	–	2.8 (≈ 1.01 µg/mL)
O=C(Nc1ccc(C(F)(F)F)cc1)c1cc(Cl)ccc1O	–	1.6 (≈ 0.505 µg/mL)
O=C(Nc1ccc(Cl)c(Cl)c1)c1cc(Cl)ccc1O	–	1.6 (≈ 0.507 µg/mL)
O=C(Nc1ccc(C(F)(F)F)cc1)c1cc(Br)ccc1O	–	2.8 (≈ 1.01 µg/mL)
C/C(=N\OCC(=O)N[C@H](C(=O)N[C@@H](CCCCN)C(=O)N1CCC[C@H]1C(=O)N[C@@H](CCCNC(=N)N)C(=O)O)[C@@H](C)O)c1ccc(NC(=O)c2cc(Br)ccc2O)cc1 ({Benzoyl(5-Br-2-OH)}-[X1]TKPR-OH)	Active	112 (≈ 100 µg/mL)
CC(=O)c1ccc(NC(=O)c2cc(Cl)ccc2O)cc1	Active	17.3 (≈ 5.01 µg/mL)
O=Cc1ccc(O)c(C(=O)Nc2ccc(C(F)(F)F)cc2)c1	Active	64.7 (≈ 20 µg/mL)
